Assay results reported in paper PMC2874112 (Bioconjugate chemistry, 2010).

Assays:
MCF-7 cells = test: Proliferation study; assay type: cell-based; conditions: tamoxifen-sensitive MCF7 cells, 1 nM estradiol, 7 days, MTT
Procedure, shortened: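 MCF-7 cells were maintained in phenol red free DMEM F-12 HAM with glutamine, penicillin/streptomycin and 10% FBS at 37 °C under 5% CO2. […] Cell number was read by MTT. Two experiments were run, each in triplicate.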

[1] = target: T1, ER alpha levels in MCF7 cells (Homo sapiens, UniProt P03372); test: Receptor stability study; assay type: cell-based; conditions: 24 hours, 10 nM estradiol, 100 nM fulvestrant, 10 μM OHT-6C-BODIPY
T1 sequence (P03372 1-595): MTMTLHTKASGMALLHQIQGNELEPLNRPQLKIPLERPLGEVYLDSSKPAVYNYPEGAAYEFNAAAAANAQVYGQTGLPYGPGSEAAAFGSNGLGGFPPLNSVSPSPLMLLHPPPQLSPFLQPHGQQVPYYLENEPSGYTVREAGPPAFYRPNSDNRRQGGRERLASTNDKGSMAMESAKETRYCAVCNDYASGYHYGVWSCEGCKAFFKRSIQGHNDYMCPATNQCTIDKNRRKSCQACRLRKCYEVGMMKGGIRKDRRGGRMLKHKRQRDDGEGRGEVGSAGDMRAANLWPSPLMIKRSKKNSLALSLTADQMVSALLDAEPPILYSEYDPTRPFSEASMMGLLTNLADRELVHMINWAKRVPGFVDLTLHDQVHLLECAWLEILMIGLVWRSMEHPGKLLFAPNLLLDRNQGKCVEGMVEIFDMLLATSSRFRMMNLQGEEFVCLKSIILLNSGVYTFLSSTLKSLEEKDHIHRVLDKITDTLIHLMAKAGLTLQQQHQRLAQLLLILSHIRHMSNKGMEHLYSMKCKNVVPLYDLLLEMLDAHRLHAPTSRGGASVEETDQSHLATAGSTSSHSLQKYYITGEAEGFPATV

Effect on cellular ER alpha levels [1] | Structure (SMILES) | Effect on estradiol-induced growth (MCF-7 cells)
– | CC/C(=C(\c1ccc(O)cc1)c1ccc(OCCN(C)C)cc1)c1ccccc1 [OHT, 4-hydroxytamoxifen] | able to block estradiol-induced growth
marked receptor downregulation | C[C@]12CC[C@@H]3c4ccc(O)cc4C[C@@H](CCCCCCCCC[S+]([O-])CCCC(F)(F)C(F)(F)F)[C@H]3[C@@H]1CC[C@@H]2O (some centres unmarked) [fulvestrant] | –
